Experimental data reported in ChEMBL document CHEMBL1138351, “Small, potent, and selective diaryl phosphonate inhibitors for urokinase-type plasminogen activator with in vivo antimetastatic properties” (J Med Chem, 2007).

Experiments:
Rattus norvegicus [1] = assay: Toxicity in Brown Norwegian rat bearing BN472 tumor assessed as increase in kidney weight at 0.1 mg/kg, ip administered once daily after 4 days of tumor transplantation for 17 to 18 days relative to control; assay type: organism-based; set-up: dose 0.1 mg/kg, route intraperitoneal; conditions: in vivo
Outline: (§1)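 Orthotopic BN472 breast tumour model in rats. Daily i.p. dosing at 0.1 or 1 mg/kg started on day 4 and ran 17–18 days, with vehicle-only i.p. controls. Side effects were assessed from body weight and the weights of several organs, compared with controls.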

Coagulation factor X = Coagulation factor X (Homo sapiens, UniProt P00742); assay: Inhibition of factor 10a
Outline: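 Human factor Xa (FX activated with Russell's viper venom) at about 5 mU was preincubated with inhibitor (0–250 µM final) for 15 min at 37 °C. […] IC50 came from a four-parameter logistic fit.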

[2] = Antitumor activity aganist Brown Norwegian rat bearing BN472 tumor assessed as reduction of tumor weight at 0.1 mg/kg, ip administered once daily after 4 days of tumor transplantation for 17 to 18 days relative to control; assay type: functional; set-up: scale not given: the % may be the effect or the level left; conditions: route intraperitoneal
Outline: (§2)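 Rats bearing orthotopic BN472 breast tumours (grown three days) were dosed i.p. daily from day 4 for 17–18 days at 0.1 or 1 mg/kg. Vehicle-only i.p. controls were included. Tumour size and tumour weight were measured at the end of the treatment period and compared with controls.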

[3] = Antimetastatic activity against Brown Norwegian rat bearing BN472 tumor assessed as reduction of axillary lymph node weight at 0.1 mg/kg, ip administered once daily after 4 days of tumor transplantation for 17 to 18 days relative to control; assay type: functional; set-up: scale not given: the % may be the effect or the level left; conditions: route intraperitoneal
Outline: (§3)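 BN472 breast tumours implanted orthotopically in rats and left to grow three days. From day 4, compounds were given i.p. daily for 17–18 days at 0.1 or 1 mg/kg. Controls received vehicle i.p. only. Lung foci were counted and axillary lymph nodes weighed at the end of treatment. Groups were compared with control at an unadjusted significance level of P 0.05.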

Rattus norvegicus [4] = assay: Toxicity in Brown Norwegian rat bearing BN472 tumor assessed as increase in uterus weight at 0.1 mg/kg, ip administered once daily after 4 days of tumor transplantation for 17 to 18 days relative to control; assay type: organism-based; set-up: dose 0.1 mg/kg, route intraperitoneal; conditions: in vivo; outline: as §1
Plasminogen [5] = target: Plasminogen (Homo sapiens, UniProt P00747); assay: Inhibition of human plasmin
Outline: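 Plasmin from human plasma at about 5 mU was preincubated with inhibitor (0–250 µM final) for 15 min at 37 °C. Substrate was S-2366 at 580 µM in Tris pH 7.4. Initial rate was read at 405 nm, in duplicate. IC50 came from a four-parameter logistic fit.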

[6] = Antimetastatic activity against Brown Norwegian rat bearing BN472 tumor assessed as reduction of axillary lymph node weight at 1 mg/kg, ip administered once daily after 4 days of tumor transplantation for 17 to 18 days relative to control; assay type: functional; set-up: scale not given: the % may be the effect or the level left; conditions: route intraperitoneal; outline: as §3
Rattus norvegicus [7] = assay: Toxicity in Brown Norwegian rat bearing BN472 tumor assessed as increase in lung weight at 1 mg/kg, ip administered once daily after 4 days of tumor transplantation for 17 to 18 days relative to control; assay type: organism-based; set-up: dose 1 mg/kg, route intraperitoneal; conditions: in vivo; outline: as §1
[8] = Chemical stability assessed as half life of hydrolysis at pH 1; assay type: physicochemical; conditions: buffer
[9] = Antimetastatic activity against Brown Norwegian rat bearing BN472 tumor assessed as reduction of interpectoral lymph node weight at 0.1 mg/kg, ip administered once daily after 4 days of tumor transplantation for 17 to 18 days relative to control; assay type: functional; set-up: scale not given: the % may be the effect or the level left; conditions: route intraperitoneal
Prothrombin = Prothrombin (Rattus norvegicus, UniProt P18292); assay: Inhibition of rat thrombin
Plasminogen [10] = target: Plasminogen (Mus musculus, UniProt P20918); assay: Inhibition of mouse plasmin
Rattus norvegicus [11] = assay: Toxicity in Brown Norwegian rat bearing BN472 tumor assessed as increase in spleen weight at 0.1 mg/kg, ip administered once daily after 4 days of tumor transplantation for 17 to 18 days relative to control; assay type: organism-based; set-up: dose 0.1 mg/kg, route intraperitoneal; conditions: in vivo; outline: as §1
[12] = target: Tissue-type plasminogen activator (Homo sapiens, UniProt P00750); assay: Inhibition of human recombinant tPA
Rattus norvegicus [13] = assay: Toxicity in Brown Norwegian rat bearing BN472 tumor assessed as increase in uterus weight at 1 mg/kg, ip administered once daily after 4 days of tumor transplantation for 17 to 18 days relative to control; assay type: organism-based; set-up: dose 1 mg/kg, route intraperitoneal; conditions: in vivo; outline: as §1
[14] = Apparent solubility in phosphate buffered saline at pH 7.4 after 2 hrs; assay type: ADME
Outline: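 Compounds were serially diluted from 10 mM DMSO stock into PBS pH 7.4 (2% DMSO final), giving 1–200 µM final at eight concentrations, in duplicate. Incubation was 2 h at 37 °C. Solubility was taken as the onset of increased absorbance at 620 nm.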

[15] = Antimetastatic activity against Brown Norwegian rat bearing BN472 tumor assessed as decrease in number of lung foci at 1 mg/kg, ip administered once daily after 4 days of tumor transplantation for 17 to 18 days relative to control; assay type: functional; set-up: scale not given: the % may be the effect or the level left; conditions: route intraperitoneal; outline: as §3
[16] = Antitumor activity against Brown Norwegian rat bearing BN472 tumor assessed as reduction of tumor weight at 1 mg/kg, ip administered once daily after 4 days of tumor transplantation for 17 to 18 days relative to control; assay type: functional; set-up: scale not given: the % may be the effect or the level left; conditions: route intraperitoneal; outline: as §2
Rattus norvegicus [17] = assay: Toxicity in Brown Norwegian rat bearing BN472 tumor assessed as increase in lung weight at 0.1 mg/kg, ip administered once daily after 4 days of tumor transplantation for 17 to 18 days relative to control; assay type: organism-based; set-up: dose 0.1 mg/kg, route intraperitoneal; conditions: in vivo; outline: as §1
[18] = Chemical stability assessed as half life of hydrolysis at pH 8.8; assay type: physicochemical; conditions: buffer
Rattus norvegicus [19] = assay: (§4) Toxicity in Brown Norwegian rat bearing BN472 tumor assessed as decrease in adrenal weight at 0.1 mg/kg, ip administered once daily after 4 days of tumor transplantation for 17 to 18 days relative to control; assay type: organism-based; set-up: dose 0.1 mg/kg, route intraperitoneal; scale not given: the % may be the effect or the level left; conditions: in vivo; outline: as §1
Rattus norvegicus [20] = assay: Toxicity in Brown Norwegian rat bearing BN472 tumor assessed as effect on body weight at 1 mg/kg, ip administered once daily after 4 days of tumor transplantation for 17 to 18 days relative to control; assay type: organism-based; set-up: dose 1 mg/kg, route intraperitoneal; conditions: in vivo; outline: as §1
[21] = Antimetastatic activity against Brown Norwegian rat bearing BN472 tumor assessed as reduction of interpectoral lymph node weight at 1 mg/kg, ip administered once daily after 4 days of tumor transplantation for 17 to 18 days relative to control; assay type: functional; set-up: scale not given: the % may be the effect or the level left; conditions: route intraperitoneal
Rattus norvegicus [22] = assay: as §4; assay type: organism-based; set-up: dose 0.1 mg/kg, route intraperitoneal; scale not given: the % may be the effect or the level left; conditions: in vivo; outline: as §1; remark: listed apart in the source
[23] = Chemical stability assessed as half life of hydrolysis at pH 4; assay type: physicochemical; conditions: buffer
Rattus norvegicus [24] = assay: Toxicity in Brown Norwegian rat bearing BN472 tumor assessed as decrease in spleen weight at 1 mg/kg, ip administered once daily after 4 days of tumor transplantation for 17 to 18 days relative to control; assay type: organism-based; set-up: dose 1 mg/kg, route intraperitoneal; scale not given: the % may be the effect or the level left; conditions: in vivo; outline: as §1
Rattus norvegicus [25] = assay: Toxicity in Brown Norwegian rat bearing BN472 tumor assessed as effect on body weight at 0.1 mg/kg, ip administered once daily after 4 days of tumor transplantation for 17 to 18 days relative to control; assay type: organism-based; set-up: dose 0.1 mg/kg, route intraperitoneal; conditions: in vivo; outline: as §1
Rattus norvegicus [26] = assay: Toxicity in Brown Norwegian rat bearing BN472 tumor assessed as decrease in liver weight at 0.1 mg/kg, ip administered once daily after 4 days of tumor transplantation for 17 to 18 days relative to control; assay type: organism-based; set-up: dose 0.1 mg/kg, route intraperitoneal; scale not given: the % may be the effect or the level left; conditions: in vivo; outline: as §1
[27] = target: Urokinase-type plasminogen activator (Rattus norvegicus, UniProt P29598); assay: Inhibition of rat uPA
Rattus norvegicus [28] = assay: Toxicity in Brown Norwegian rat bearing BN472 tumor assessed as decrease in liver weight at 1 mg/kg, ip administered once daily after 4 days of tumor transplantation for 17 to 18 days relative to control; assay type: organism-based; set-up: dose 1 mg/kg, route intraperitoneal; scale not given: the % may be the effect or the level left; conditions: in vivo; outline: as §1

Chain of Plasminogen (Homo sapiens, UniProt P00747) (P00747 97-580 limits assumed): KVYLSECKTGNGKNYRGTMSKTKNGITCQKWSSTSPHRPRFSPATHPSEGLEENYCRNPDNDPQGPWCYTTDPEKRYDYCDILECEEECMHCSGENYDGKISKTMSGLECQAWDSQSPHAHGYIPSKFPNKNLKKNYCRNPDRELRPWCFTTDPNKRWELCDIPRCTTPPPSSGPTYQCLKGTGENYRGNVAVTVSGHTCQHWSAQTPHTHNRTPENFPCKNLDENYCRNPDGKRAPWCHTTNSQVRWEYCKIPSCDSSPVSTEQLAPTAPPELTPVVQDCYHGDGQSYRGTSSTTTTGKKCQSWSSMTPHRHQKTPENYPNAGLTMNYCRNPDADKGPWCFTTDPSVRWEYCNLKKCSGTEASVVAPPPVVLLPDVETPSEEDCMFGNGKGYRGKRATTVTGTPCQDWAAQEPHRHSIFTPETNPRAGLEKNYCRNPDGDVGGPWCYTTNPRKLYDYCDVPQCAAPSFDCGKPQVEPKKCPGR
Chain of Plasminogen (Homo sapiens, UniProt P00747) (P00747 581-810 limits assumed): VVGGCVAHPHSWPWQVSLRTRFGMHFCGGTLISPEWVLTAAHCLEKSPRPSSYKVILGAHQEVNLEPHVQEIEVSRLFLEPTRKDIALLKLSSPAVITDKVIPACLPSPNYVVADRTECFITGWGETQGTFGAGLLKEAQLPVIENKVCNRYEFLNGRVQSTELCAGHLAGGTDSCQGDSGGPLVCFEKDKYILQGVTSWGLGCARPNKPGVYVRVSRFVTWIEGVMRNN
Chain of Urokinase-type plasminogen activator (P29598 20-177 limits assumed): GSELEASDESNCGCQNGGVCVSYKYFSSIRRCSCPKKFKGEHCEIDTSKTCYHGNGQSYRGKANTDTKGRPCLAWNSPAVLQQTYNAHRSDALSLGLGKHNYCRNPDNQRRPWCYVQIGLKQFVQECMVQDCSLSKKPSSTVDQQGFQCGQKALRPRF
Chain of Urokinase-type plasminogen activator (P29598 179-432 limits assumed): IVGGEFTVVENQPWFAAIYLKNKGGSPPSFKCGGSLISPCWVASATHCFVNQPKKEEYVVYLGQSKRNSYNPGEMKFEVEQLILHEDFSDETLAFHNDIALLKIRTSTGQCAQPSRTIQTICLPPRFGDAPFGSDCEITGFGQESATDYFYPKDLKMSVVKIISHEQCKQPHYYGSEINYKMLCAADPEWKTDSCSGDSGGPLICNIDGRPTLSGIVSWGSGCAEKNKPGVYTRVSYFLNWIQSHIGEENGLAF
Chain of Tissue-type plasminogen activator (P00750 whole entry): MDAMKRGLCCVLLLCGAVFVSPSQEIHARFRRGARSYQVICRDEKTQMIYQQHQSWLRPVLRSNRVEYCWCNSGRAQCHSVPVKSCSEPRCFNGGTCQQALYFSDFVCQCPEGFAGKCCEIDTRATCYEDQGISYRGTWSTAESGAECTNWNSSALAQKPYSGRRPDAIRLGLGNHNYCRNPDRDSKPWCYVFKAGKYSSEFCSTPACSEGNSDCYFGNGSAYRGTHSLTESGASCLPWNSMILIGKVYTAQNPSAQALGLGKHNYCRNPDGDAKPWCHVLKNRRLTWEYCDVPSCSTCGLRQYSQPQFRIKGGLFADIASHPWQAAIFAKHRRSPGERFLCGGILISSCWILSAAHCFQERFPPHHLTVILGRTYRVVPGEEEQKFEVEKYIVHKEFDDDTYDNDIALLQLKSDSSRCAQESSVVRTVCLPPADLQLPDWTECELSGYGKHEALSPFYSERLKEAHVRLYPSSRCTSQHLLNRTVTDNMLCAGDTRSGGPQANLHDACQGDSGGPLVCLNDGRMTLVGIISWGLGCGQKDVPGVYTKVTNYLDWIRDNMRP
Chain of Coagulation factor X (P00742 41-179 limits assumed): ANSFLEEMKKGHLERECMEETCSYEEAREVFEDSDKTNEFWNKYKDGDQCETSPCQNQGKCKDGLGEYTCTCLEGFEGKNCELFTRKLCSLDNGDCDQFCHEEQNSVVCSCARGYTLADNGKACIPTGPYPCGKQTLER
Chain of Coagulation factor X (P00742 235-488 limits assumed): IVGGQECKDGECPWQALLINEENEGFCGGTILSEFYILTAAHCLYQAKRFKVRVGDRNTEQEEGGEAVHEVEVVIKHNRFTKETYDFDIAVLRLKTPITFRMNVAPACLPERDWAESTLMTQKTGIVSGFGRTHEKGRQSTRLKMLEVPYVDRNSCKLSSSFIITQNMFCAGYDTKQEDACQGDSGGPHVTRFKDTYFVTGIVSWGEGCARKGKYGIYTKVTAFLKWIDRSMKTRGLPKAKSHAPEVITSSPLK
Chain of Plasminogen (Mus musculus, UniProt P20918) (P20918 98-581 limits assumed): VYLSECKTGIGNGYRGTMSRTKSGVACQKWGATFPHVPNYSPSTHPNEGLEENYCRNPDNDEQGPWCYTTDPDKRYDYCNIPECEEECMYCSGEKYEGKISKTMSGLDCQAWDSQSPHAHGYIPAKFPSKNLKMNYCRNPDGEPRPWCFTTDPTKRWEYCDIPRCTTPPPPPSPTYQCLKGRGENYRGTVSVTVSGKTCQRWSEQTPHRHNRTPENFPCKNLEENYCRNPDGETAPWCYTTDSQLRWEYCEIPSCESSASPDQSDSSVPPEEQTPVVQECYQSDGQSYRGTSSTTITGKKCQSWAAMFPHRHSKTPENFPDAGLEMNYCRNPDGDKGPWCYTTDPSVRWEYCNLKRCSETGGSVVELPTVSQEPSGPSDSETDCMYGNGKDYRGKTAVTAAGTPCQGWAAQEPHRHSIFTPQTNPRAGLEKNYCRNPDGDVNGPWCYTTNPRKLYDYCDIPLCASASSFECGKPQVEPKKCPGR
Chain of Plasminogen (Mus musculus, UniProt P20918) (P20918 582-812 limits assumed): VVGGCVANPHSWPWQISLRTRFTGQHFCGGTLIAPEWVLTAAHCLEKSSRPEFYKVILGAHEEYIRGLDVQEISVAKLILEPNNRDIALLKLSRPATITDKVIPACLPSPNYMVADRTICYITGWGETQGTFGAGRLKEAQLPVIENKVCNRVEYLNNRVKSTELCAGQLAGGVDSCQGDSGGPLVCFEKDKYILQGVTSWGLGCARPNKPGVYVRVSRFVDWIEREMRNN

With COC(=O)NC(Cc1ccc(NC(=N)N)cc1)P(=O)(Oc1ccc(NC(C)=O)cc1)Oc1ccc(NC(C)=O)cc1 (stereo not given) as the molecule, how does the Activity (Rattus norvegicus [1]) read?
Its Activity is 7%.

And the IC50 (Coagulation factor X)?
Its IC50 is 30 µM.

And the Activity [2]?
Its Activity is 15%.

What about the Activity [3] of the same molecule?
Its Activity is 49%.

What about the Activity (Rattus norvegicus [4]) of the same molecule?
Its Activity is 16%.

And the IC50 (Plasminogen [5])?
Its IC50 is 2.8 µM.

What about the Activity [6] of the same molecule?
Its Activity is 73%.

What about the Activity (Rattus norvegicus [7]) of the same molecule?
Its Activity is 7%.

What about the half-life [8] of the same molecule?
Its half-life is 35 h.

What about the Activity [9] of the same molecule?
Its Activity is 3%.

What about the IC50 (Prothrombin) of the same molecule?
The IC50 was 45 µM.

What about the IC50 (Plasminogen [10]) of the same molecule?
The IC50 was 4.8 µM.

What about the Activity (Rattus norvegicus [11]) of the same molecule?
Its Activity is 3%.

And the IC50 [12]?
Its IC50 is 6.1 µM.

What about the Activity (Rattus norvegicus [13]) of the same molecule?
The Activity was 33%.

What about the solubility at 2 h [14] of the same molecule?
Its solubility at 2 h is > 200 µM.

And the Activity [15]?
Its Activity is 70%.

And the Activity [16]?
The Activity was 17%.

What about the Activity (Rattus norvegicus [17]) of the same molecule?
The Activity was 18%.

What about the half-life [18] of the same molecule?
Its half-life is 3 h.

And the Activity (Rattus norvegicus [19])?
Its Activity is 2%.

What about the Activity (Rattus norvegicus [20]) of the same molecule?
Its Activity is 170.5 g.

And the Activity [21]?
Its Activity is 6%.

What about the Activity (Rattus norvegicus [22]) of the same molecule?
The Activity was 5%.

What about the half-life [23] of the same molecule?
The half-life was > 336 h.

What about the Activity (Rattus norvegicus [24]) of the same molecule?
Its Activity is 10%.

And the Activity (Rattus norvegicus [25])?
The Activity was 163.5 g.

And the Activity (Rattus norvegicus [26])?
The Activity was 2%.

What about the IC50 [27] of the same molecule?
Its IC50 is 0.0245 µM.

And the Activity (Rattus norvegicus [28])?
The Activity was 8%.
